OX1R antag-1: OX1R (HCRTR1) antagonists, primary screen, fluorescence, CHO/OX1R cells, Fluo-8 calcium, orexin A; Orexin/Hypocretin receptor type 1 (Homo sapiens), O43613; Fluo-8 calcium fluorescence; inhibition, % at 5 µM; 330,000 tested, 0.43% active;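 active = inhibition above its plate's threshold, mean inhibition of all tested compounds on the plate plus 3 SD, cut at about 37% in these data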;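 also: 0% = orexin A challenge wells and 100% = SB-334867-A antagonist wells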
GPR7 antag: GPR7 receptor antagonists, primary screen, cell-based, fluorescence, single concentration; 290,000 tested, 1.1% active; AID 1861, 2009; GPR7-expressing cells, fluorescence antagonist assay; inhibition, % at 4.4 µM; Neuropeptides B/W receptor type 1 (Homo sapiens), P48145; in the data active = inhibition above about 16%, passing the limit was not always enough;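 also: cells stimulated with the agonist NPW; 0% = agonist with vehicle and 100% = vehicle without agonist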
Target sequence (P48145 whole entry, looked up): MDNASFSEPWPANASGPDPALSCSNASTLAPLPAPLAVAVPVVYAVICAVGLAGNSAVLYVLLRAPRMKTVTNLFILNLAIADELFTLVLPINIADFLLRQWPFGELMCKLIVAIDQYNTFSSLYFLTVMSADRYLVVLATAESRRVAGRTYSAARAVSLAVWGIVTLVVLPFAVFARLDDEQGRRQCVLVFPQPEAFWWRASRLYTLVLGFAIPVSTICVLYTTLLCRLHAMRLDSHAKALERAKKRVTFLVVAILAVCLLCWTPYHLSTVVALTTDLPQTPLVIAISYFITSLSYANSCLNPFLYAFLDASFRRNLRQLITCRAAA
CHO parental Ca: ATP-evoked calcium signal inhibitors, parental CHO, primary screen, counter-screen for OX1R antagonist project, cell-based, fluorescence, Fluo-8 calcium dye | parental CHO-K1, ATP-induced calcium, Fluo-8 fluorescence | inhibition, % at 5.6 µM | 330,000 tested, 0.63% active | AID 463079, 2010;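 active = inhibition above that plate's mean sample inhibition plus 3 SD, cut at about 26% in these data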;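 also: 0% = ATP-challenged DMSO wells and 100% = DMSO wells without ATP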
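Assay system: parental CHO cells; Read-out basis: percent inhibition of ATP-evoked calcium rise, normalized to controls; Benchmarks: ATP and no-ATP DMSO wells; Compound dosing: single nominal dose of 5.6 µM per compound; Signal: Fluo-8 calcium dye fluorescence; Also added: ATP as calcium-mobilizing challenge; Repeats: singlicate.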
TAAR1 agonist: human TAAR1 agonists, primary screen, Fluo-8 calcium fluorescence, CHO RD-HGA16 cells | Trace amine-associated receptor 1 (Homo sapiens), Q96RJ0 | vehicle wells 0%, saturating PEA agonist 100% | activation, % at 3 µM | 360,000 tested, 0.99% active | AID 624467, 2012;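 active = activation above the mean activation of all test compounds in the run plus 3 SD, cut at about 38% in these data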
Target sequence (Q96RJ0 whole entry, looked up): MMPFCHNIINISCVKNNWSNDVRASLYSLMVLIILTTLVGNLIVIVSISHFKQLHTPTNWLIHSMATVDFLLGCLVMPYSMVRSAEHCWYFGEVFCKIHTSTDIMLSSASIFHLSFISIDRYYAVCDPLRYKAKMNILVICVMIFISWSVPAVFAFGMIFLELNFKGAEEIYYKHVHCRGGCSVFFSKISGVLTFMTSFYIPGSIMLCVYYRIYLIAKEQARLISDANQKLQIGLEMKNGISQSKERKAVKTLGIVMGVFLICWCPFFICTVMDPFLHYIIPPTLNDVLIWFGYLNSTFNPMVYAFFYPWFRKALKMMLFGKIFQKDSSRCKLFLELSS
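Assay system – CHO-derived RD-HGA16 cells with stable Gα16 and human TAAR1 · Compound dosing – one-point dosing at 3 µM (nominal) · Incubation – 17-24 h seeding, 75 min 37 °C dye, 30 min RT · Measured by – kinetic Fluo-8 calcium fluorescence · Control set – DMSO vehicle as 0%, PEA at EC100 as 100% · Repeats – single well for each compound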
OX1R antag-2: antagonists of human orexin 1 receptor (OX1R). 330,000 tested, 1.8% active. AID 485270, 2010. inhibition, % at 6.6 µM. Orexin/Hypocretin receptor type 1 (Homo sapiens), O43613. OX1R-expressing cells, FRET antagonist read-out; in the data active = inhibition mostly above about 38%, no sharp cut-off; inactive = mostly below about 40%;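 also: 0% = agonist challenge alone and 100% = reference antagonist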
TAAR1 antag: human TAAR1 antagonists, primary screen, Fluo-8 calcium fluorescence, CHO RD-HGA16 cells; 360,000 tested, 1.5% active; inhibition, % at 3 µM; Trace amine-associated receptor 1 (Homo sapiens), Q96RJ0; antagonist;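 active = inhibition above a per-plate cutoff, the mean inhibition of test compounds on that plate plus 3 SD, cut at about 49% in these data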;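 also: 0% = DMSO plus EC80 beta-PEA response and 100% = DMSO alone without agonist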
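System: RD-HGA16 CHO cells with stable hTAAR1 and Gα16 | Probe or stimulus: EC80 β-phenethylamine stimulus | Dosing: 3 µM, single point | Times: Dye loading 75 min at 37 °C, then 30 min room temperature | Measured by: Fluo-8 calcium-sensitive fluorescence | Read-out basis: % inhibition of agonist calcium response | Replicates: n of 1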
Starred values were filed as active, the others as inactive. Sampled rows, rich in hits. Any-hit rate of the full collection: about 4.5%.

What do the screens show for `NS(=O)(=O)c1ccc(NN=C2CCCCC2)c([N+](=O)[O-])c1`?
OX1R antag-1: 7; GPR7 antag: -7; CHO parental Ca: 17; TAAR1 agonist: 2; OX1R antag-2: 73*; TAAR1 antag: 6

Results for Cc1cc(C)cc(NS(=O)(=O)c2c(C)[nH]c(=O)[nH]c2=O)c1 ?
GPR7 antag: -5; TAAR1 agonist: 0; TAAR1 antag: 4

Results for Cc1cccc(-c2nnc(SCC(=O)N3CCOCC3)o2)c1 ?
OX1R antag-1: -18; GPR7 antag: -9; CHO parental Ca: 4; TAAR1 agonist: 0; OX1R antag-2: 21; TAAR1 antag: -17

What do the screens show for `CS(=O)(=O)Nc1ccccc1C(=O)Nc1cc(Cl)cc(Cl)c1`?
OX1R antag-1: 11; GPR7 antag: -3; CHO parental Ca: 19; TAAR1 agonist: 15; OX1R antag-2: 46*; TAAR1 antag: 23

Results for Cc1nc2ccc(NS(=O)(=O)c3cccc([N+](=O)[O-])c3)cc2s1 ?
OX1R antag-1: 29; CHO parental Ca: 30*; TAAR1 agonist: 4; OX1R antag-2: 20; TAAR1 antag: 19

What do the screens show for `O=[N+]([O-])c1ccc(-c2ccc(S(=O)(=O)N3CCOCC3)cc2)cc1`?
OX1R antag-1: -14; GPR7 antag: -3; CHO parental Ca: -3; TAAR1 agonist: 3; OX1R antag-2: 14; TAAR1 antag: -3

How did Cc1nc2nc[nH]n2c(=O)c1NS(=O)(=O)c1ccc([N+](=O)[O-])cc1 do in these assays?
OX1R antag-1: -8; GPR7 antag: -18; CHO parental Ca: -9; TAAR1 agonist: 5; OX1R antag-2: 44*; TAAR1 antag: 6

Results for CC(C)CC(NC(=O)c1ccc(Cl)cc1)C(=O)OCC(=O)c1ccc2c(c1)NC(=O)CO2 (centres undefined) ?
OX1R antag-1: 65*; GPR7 antag: -4; CHO parental Ca: 63*; TAAR1 agonist: 1; OX1R antag-2: 42; TAAR1 antag: -1

How did CSc1sc(C(=O)N(C)C)c2c1S(=O)(=O)N(C)c1ccccc1-2 do in these assays?
OX1R antag-1: 12; GPR7 antag: -10; CHO parental Ca: -5; TAAR1 agonist: 0; OX1R antag-2: 9; TAAR1 antag: -20

How did COc1cc(OC)cc(C(=O)NCc2cc(C)nc3ccccc23)c1 do in these assays?
OX1R antag-1: 13; GPR7 antag: -18; CHO parental Ca: -24; TAAR1 agonist: 9; OX1R antag-2: 63*; TAAR1 antag: 11

What do the screens show for `COc1cc(/C=N/Nc2nc3ccccc3[nH]2)ccc1O`?
OX1R antag-1: -27; GPR7 antag: -12; CHO parental Ca: -14; TAAR1 agonist: 42*; OX1R antag-2: 23; TAAR1 antag: 21

What do the screens show for `NC(=O)c1ccsc1NC(=O)COC(=O)CSc1ccc(Cl)cc1`?
OX1R antag-1: 45*; GPR7 antag: -3; CHO parental Ca: 42*; TAAR1 agonist: 13; OX1R antag-2: 8; TAAR1 antag: 42

Results for CCOC(=O)N1CCN(C(=O)c2cc(Cl)c(Cl)cc2C(=O)O)CC1 ?
OX1R antag-1: -1; GPR7 antag: -16; CHO parental Ca: 0; OX1R antag-2: 12

Results for CN(C)c1ccc(/C=C/C(=O)c2ccc(O)cc2)cc1 ?
TAAR1 agonist: 49*; TAAR1 antag: 31

How did Fc1ccc2nc(Nc3nc4c(F)cc(F)cc4s3)sc2c1 do in these assays?
OX1R antag-1: -11; GPR7 antag: -9; CHO parental Ca: 11; TAAR1 agonist: 4; OX1R antag-2: 21; TAAR1 antag: -5

How did CCOC(=O)N1CCN(CC(O)COc2c(C)cccc2C)CC1 (centres undefined) do in these assays?
OX1R antag-1: 15; GPR7 antag: -8; CHO parental Ca: -4; TAAR1 agonist: 1; OX1R antag-2: 4; TAAR1 antag: -16

What do the screens show for `CC(C)(C)c1ccccc1NC(=O)Nc1nc(C(N)c2ccccc2Cl)cs1` (centres undefined)?
TAAR1 agonist: 44*; TAAR1 antag: 2

What do the screens show for `COC(=O)N/N=C/c1cn(CCOc2ccc(OC)cc2)c2ccccc12`?
OX1R antag-1: -7; GPR7 antag: 1; CHO parental Ca: -6; TAAR1 agonist: 1; OX1R antag-2: 6; TAAR1 antag: 50*

How did COC(=O)[C@]12C[C@H](CC(=O)N3CCSCC3)C(=O)N(CCC3=CCCCC3)C1=C[C@H](C(C)(C)C)O[C@@H]2C do in these assays?
TAAR1 agonist: -2; TAAR1 antag: -58

Results for NS(=O)(=O)c1cccc(NC(=O)COC(=O)C2(c3cccc(F)c3)CCCC2)c1 ?
OX1R antag-1: -8; GPR7 antag: 2; CHO parental Ca: -10; TAAR1 agonist: 6; OX1R antag-2: 14; TAAR1 antag: 52*

How did O=C(COC(=O)c1ccc(Cl)c(S(=O)(=O)N2CCCCCC2)c1)Nc1ccccc1 do in these assays?
OX1R antag-1: -13; GPR7 antag: -9; CHO parental Ca: -10; TAAR1 agonist: 10; OX1R antag-2: -6; TAAR1 antag: 53*

Results for COc1ccc(OC)c(/C=N\NC(=O)c2cc3c(ccc4ccccc43)o2)c1 ?
OX1R antag-1: 17; GPR7 antag: -7; CHO parental Ca: -12; TAAR1 agonist: 3; OX1R antag-2: 73*; TAAR1 antag: 27

How did O=[N+]([O-])c1ccc(-c2ccc(/C=N/Nc3nc(NCc4ccccc4)nc(N4CCOCC4)n3)o2)cc1 do in these assays?
OX1R antag-1: 1; GPR7 antag: -14; CHO parental Ca: 12; TAAR1 agonist: 20; OX1R antag-2: 12; TAAR1 antag: 39

What do the screens show for `C=CCn1c(=O)c2ccccc2n2c(SCc3csc(-c4ccccc4)n3)nnc12`?
OX1R antag-1: -12; GPR7 antag: -12; CHO parental Ca: -2; TAAR1 agonist: 3; OX1R antag-2: 10; TAAR1 antag: -3

Results for Cc1cc(N2CCNC[C@H]2C)ccc1N1CCN(Cc2ccccc2)[C@H](C)C1 ?
TAAR1 agonist: 8; TAAR1 antag: -4

Results for Cc1ccc(C)c(CC(=O)N2CCCCC2c2cc(C(=O)Nc3cccc(C#N)c3)no2)c1 (centres undefined) ?
TAAR1 agonist: 48*; TAAR1 antag: 44

What do the screens show for `COc1cccc(OCC(O)CN2CCC(CN3C(=O)c4cccc5cccc(c45)C3=O)CC2)c1` (centres undefined)?
OX1R antag-1: -22; GPR7 antag: -11; CHO parental Ca: -5; TAAR1 agonist: 4; OX1R antag-2: 35; TAAR1 antag: -2
